Test [1] in a line: Cytotoxicity against rat N1S1 cells after 2 days by Alamar blue staining. Format: functional, cell-based. The following applies: N1-S1, 48 h. A digest of the protocol: (§1)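 UCI-101 human ovarian cancer cells and N1–S1 rat hepatoma cells were exposed to a range of concentrations for 2 days. Growth suppression was read by Alamar blue staining, with each concentration run in triplicate, and plotted against concentration.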

Test [2] in a line: Inhibition of tubulin polymerization at 5 uM. A digest of the protocol:
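Tubulin polymerization was run with a commercial polymerization assay kit, and polymerization curves were recorded over time. Colchicine and paclitaxel were run alongside as reference controls.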

A short description of test [3]: Cell cycle arrest in human UCI101 cells assessed as accumulation at G2 phase at 10 nM after 16 hrs using ethidium bromide staining by FACS analysis. It is filed as functional, cell-based. In general terms: Flow cytometry measures light scatter and fluorescence of single cells or particles in a stream.
Test [4] can be described thus: Cell cycle arrest in human UCI101 cells assessed as accumulation at G2 phase at 25 nM after 16 hrs using ethidium bromide staining by FACS analysis. Format: functional, cell-based.
The nature of test [5]: Cell cycle arrest in human UCI101 cells assessed as accumulation at G2 phase at 20 nM after 16 hrs using ethidium bromide staining by FACS analysis. Format: functional, cell-based.
For the next test, the system named is UCI101. As to the kind of experiment: Cytotoxicity against human UCI101 cells at 1 mM after 2 days by Alamar blue staining. It is filed as functional, cell-based. A digest of the protocol:
as §1

Another test deals with N1S1. As to the kind of experiment: Cytotoxicity against rat N1S1 cells at 1 mM after 2 days by Alamar blue staining. Format: functional, cell-based. A digest of the protocol: as §1
Test [6] in a line: Cytotoxicity against human UCI101 cells after 2 days by Alamar blue staining. It is filed as functional, cell-based. The following applies: UCI101, 48 h. A digest of the protocol: as §1
(In general: Resazurin is reduced to fluorescent resorufin, in cell work by metabolically active cells.)

Six compounds from ChEMBL document CHEMBL1155472, “Versatile synthesis of new cytotoxic agents structurally related to hemiasterlins” (Bioorg Med Chem Lett, 2010) can be followed below.

Activity calls are given as the source filed them. The calls are words filed in the database; no cut-off is given here.

One may read the IC50 as the midpoint of a concentration-inhibition curve. The compound `C/C(=C\[C@H](C(C)C)N(C)C(=O)[C@@H](NC(=O)[C@@H](C)NC(C)(C)c1ccccc1)C(C)(C)C)C(=O)O` showed an IC50 in test [1] of 20 nM. The outcome in test [2], in test [3], in test [4] and in test [5] was Active.

As to `C/C(=C\[C@H](C(C)C)N(C)C(=O)[C@@H](NC(=O)C(C)NC1CCCCC1)C(C)(C)C)C(=O)O` (mixture of isomers), the Activity result in the test with UCI101 and in the test with N1S1 was “Not toxic” throughout.

As to `C/C(=C\[C@H](C(C)C)N(C)C(=O)[C@@H](NC(=O)[C@H](C)NC(C)(C)c1ccccc1)C(C)(C)C)C(=O)O`, the IC50 in test [6] and in test [1] was 200 nM each time.

As to `C/C(=C\[C@H](C(C)C)N(C)C(=O)[C@@H](NC(=O)[C@@H](C)NC(C)(C)c1ccccc1)C(C)C)C(=O)O`, it took 20 nM to reach half-maximal inhibition in test [6] (IC50). Besides, in test [2], the inhibition entry was “Active”. Also, the Activity in test [3] amounted to 4.7%; in test [4] it was 12%; in test [5] it was 11%.

Consider `C/C(=C\[C@H](C(C)C)N(C)C(=O)[C@@H](NC(=O)C(C)NC(C)(C)c1ccc2ccccc2c1)C(C)(C)C)C(=O)O` (stereo partly drawn), for which the 50% inhibitory concentration (IC50) in test [6] and in test [1] was 200 nM throughout.

Take `CC(NC(C)(C)c1ccccc1)C(=O)N[C@H](C(=O)N(C)c1cccc(C(=O)O)c1)C(C)C` (stereo partly drawn): the Activity entry in the test on UCI101 and in the test with N1S1 was “Not toxic” throughout.
